CCR6 antagonist – CCR6 (human) receptor antagonism; P51684; CHO-K1 CCR6 PathHunter beta-arrestin, luminescence, CCL20-stimulated; inhibition, % at 20 µM; 0.49% of 340,000 active;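 active = compounds whose inhibition of the agonist-driven luminescence signal at 20 µM reaches about 50%, limit read from the data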;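 note: cells stimulated with CCL20 at 14 nM final; plate controls were DMSO with CCL20 for no effect and DMSO without agonist for full effect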
APJ antagonist – antagonists of human APJ apelin receptor; CHO-K1 APJ beta-arrestin complementation, luminescence; P35414; 0.32% of 330,000 active; inhibition, % at 20 µM; AID 2521;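 active = inhibition above about 40% at 20 µM, limit read from the data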;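 note: cells challenged with 10 nM apelin-13 agonist together with compound; plate controls were apelin-13 plus DMSO wells for no effect and DMSO wells lacking apelin-13 for full effect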
CXCR6 block – inhibitors of human CXCR6 receptor. 0.36% of 360,000 active. CHO-K1 PathHunter CXCR6 beta-arrestin, luminescence. inhibition, % at 20 µM; in the data active = inhibition above about 34%, passing the limit was not always enough;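 note: antagonist mode with CXCL16 agonist at 10 nM final; 0% = 10 nM CXCL16 with DMSO and 100% = unstimulated wells without agonist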
Target sequence (O00574 whole entry, looked up): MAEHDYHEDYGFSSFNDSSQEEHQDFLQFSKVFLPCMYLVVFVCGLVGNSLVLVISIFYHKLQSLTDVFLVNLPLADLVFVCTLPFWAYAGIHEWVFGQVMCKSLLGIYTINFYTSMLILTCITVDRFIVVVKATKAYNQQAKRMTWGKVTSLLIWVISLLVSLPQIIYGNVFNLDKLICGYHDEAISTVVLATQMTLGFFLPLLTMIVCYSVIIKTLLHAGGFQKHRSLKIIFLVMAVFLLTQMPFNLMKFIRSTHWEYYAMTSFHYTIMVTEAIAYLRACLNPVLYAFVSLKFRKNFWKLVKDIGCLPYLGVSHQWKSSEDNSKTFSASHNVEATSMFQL
APJ ag – APJ receptor agonism; activation, % at 20 µM; 0.11% of 330,000 active; AID 2520; P35414; CHO-K1 APJ PathHunter beta-arrestin, luminescence; 0% DMSO wells, 100% apelin;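 active = activation more than six SD over the plate average, tested at 20 µM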;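 note: 0% = DMSO alone and 100% = apelin-13 at 10 nM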
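Material: CHO-K1 APJ beta-arrestin complementation cell line; Input: cell density 1000 per well; Incubation: compound stimulation 90 min at 25 °C, detection 60 min; Signal: luminescence from split beta-galactosidase complementation, Galacton Star/Emerald II substrate; Controls: DMSO-only wells as negative, 10 nM Apelin-13 as positive control.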
EBI2 block – blocks human EBI2 receptor beta-arrestin signaling; inhibition, % at 5 µM; EBI2 beta-arrestin recruitment, luminescence, 7a,25-OHC stimulated; 0.81% of 360,000 active; AID 651636; in the data active = inhibition above about 38%;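 note: enzyme fragment complementation signal reports receptor beta-arrestin coupling in cells; 0% = agonist plus DMSO wells and 100% = wells without agonist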
* marks the source's active call; other numbers are inactive results; · = no result given. Compounds with a hit are over-represented: about 1.5% of the library has one in this group of screens.

SMILES | CCR6 antagonist | APJ antagonist | CXCR6 block | APJ ag | EBI2 block
O=C(OCC(=O)c1ccc(S(=O)(=O)N2CCCC2)cc1)C1=COCCO1 | 53* | 27 | 27 | -9 | 1
COc1ccccc1N1CCNC(C)C1=O (stereo not drawn) | 3 | 4 | -18 | -1 | -3
Cc1cccc2nc(CSc3nc4ccc([N+](=O)[O-])cc4[nH]3)c(Br)n12 | 52* | 20 | 10 | 1 | 2
O=C(CCCn1c(SCc2cc(=O)n3ccccc3n2)nc2ccccc2c1=O)NCC1CCCO1 (stereo not drawn) | -2 | 5 | -1 | 0 | 3
O=C(CCNc1ccc(F)cc1)c1cc2ccccc2o1 | 5 | -17 | -1 | -1 | 2
O=C(/C=C/c1ccc(N2CCC(c3ccccc3)=N2)cc1)c1ccccc1 | 11 | 5 | · | -2 | ·
O=[N+]([O-])c1ccc(S(=O)(=O)NCC(c2cccnc2)N2CCOCC2)cc1 (stereo not drawn) | -15 | 5 | -13 | 4 | 1
Cc1csc(N/N=C/c2ccccn2)n1 | 60* | 12 | 23 | -1 | 0
CCCCn1nnnc1NCc1ccc(OC)c(OC)c1OC | -1 | -15 | 1 | -4 | 3
CCOc1ccc(OCC(=O)Nc2ccc(OC)cc2)cc1 | 6 | 11 | -7 | 2 | -7
COc1ccc(C(=O)O/N=C2\C(=O)N(C)c3ccccc32)cc1 | 59* | 17 | 27 | -2 | 40
O=C1C(Cc2ccccc2)Nc2ncnc(N3CCCCC3)c2N1Cc1ccc(Cl)cc1 (stereo not drawn) | 51* | -9 | 28 | -15 | -2
O=C(N/N=C/c1cc(Cl)ccc1O)c1ccncc1 | -2 | -40 | -9 | 10 | 50*
O=C(/C=C\c1ccccc1OC(=O)c1ccccc1F)c1cc2ccccc2o1 | 42 | 34 | 16 | 2 | 45*
O=C(CCCc1ccccc1)Nc1ccnn1C1CCN(Cc2ccccn2)CC1 | -4 | 4 | -17 | 4 | -5
CCC1C(=O)C(C)(C)C(=O)OC1c1ccc([N+](=O)[O-])cc1 (stereo not drawn) | -2 | · | -1 | · | 22
O=[N+]([O-])c1ccc(Sc2ncccn2)c([N+](=O)[O-])c1 | -15 | -44 | -18 | 8 | -67
c1ccc(C(c2nnnn2Cc2ccco2)N2CCN(c3nc4ccccc4s3)CC2)cc1 (stereo not drawn) | 19 | 7 | 5 | -3 | 36*
O=C(COC(=O)c1ccccc1C(=O)c1ccc(Cl)c([N+](=O)[O-])c1)NC1CCCCCC1 | 16 | 36 | 10 | 5 | 53*
N#CCCn1c(Cl)nc2ccccc21 | 8 | 5 | -1 | -6 | -2
CCCN1C(=O)/C(=C2/C=Cc3ccccc3N2CC)SC1=S | 41 | 42* | 28 | -5 | 2
Cc1ccc(N=Nc2c(C)[nH]n(C(N)=S)c2=O)cc1 | 26 | 6 | 21 | -1 | 16
CCOc1ccc(C2C(C#N)=C(N)Oc3n[nH]c(C)c32)cc1OC(=O)C1CC1 (stereo not drawn) | 2 | -16 | 4 | 2 | -8
COc1ccc(OCCN2CCC(C(=O)NC(c3ccccn3)c3ccccc3OC)CC2)cc1 (stereo not drawn) | · | · | -1 | · | 4
Cn1ncc(Br)c1C(=O)Nc1ccc(F)cc1F | -9 | 3 | 0 | 3 | 4
SMILES | CCR6 antagonist | APJ antagonist | CXCR6 block | APJ ag | EBI2 block
COc1ccc(CN(C(=O)/C=C/C(=O)c2ccc(OC)cc2O)C(C(=O)NC2CCCCC2)c2ccncc2)cc1 (stereo not drawn) | 2 | 9 | 5 | -5 | 11
CC(=O)c1ccc(NC(=O)c2ccc3nc(-c4ccco4)c(-c4ccco4)nc3c2)cc1 | 33 | -7 | 46* | 6 | -7
CCn1cc(C=C2C(=O)c3ccccc3C2=O)c2ccccc21 | 51* | · | 7 | · | 3
COc1ccc2cc(/C=C/C(=O)N3CCN(CC(=O)N4CCCCCC4)CC3)ccc2c1 | 0 | 1 | -2 | 2 | 60*
Cc1ccc(-c2nc3ncccn3c2Nc2ccccc2C)o1 | 3 | 3 | 1 | -3 | 0
COc1cc(OC)cc(C(=O)Nc2nc(-c3ccccc3)c(-c3ccccc3)o2)c1 | 62* | 10 | 18 | -3 | 3
CCC(=O)c1ccc(N2CCN(C(=O)c3ccc(Br)cc3)CC2)c(F)c1 | 5 | -15 | 0 | 0 | 57*
Cc1ccc(NC(=O)c2cc([N+](=O)[O-])ccc2N2CCCC2)cc1 | 29 | 22 | 5 | -3 | 16
CC(C)c1ccc(OCC(=O)Nc2ccc(S(=O)(=O)Nc3ccccn3)cc2)cc1 | 6 | 11 | -7 | -1 | -1
Cc1ccc(-n2nc(C)c3c(C)c(CCC(=O)Nc4ccc(CN5CCCC5)cc4)c(C)nc32)cc1 | 52* | -4 | -10 | 0 | 14
CCCOCc1ccc(O)c2ncccc12 | 7 | -16 | 13 | -2 | 46*
c1ccc(Cn2c[n+](Cc3ccccc3)c3ccccc32)cc1 | 9 | 10 | 11 | -3 | 5
CCn1c(O)c(N=NC(=S)NCC2CCCO2)c2ccccc21 (stereo not drawn) | 66* | 27 | 47* | -6 | 3
N#C/C(=C\c1ccc(-c2ccccc2[N+](=O)[O-])o1)C(=O)Nc1nc(-c2cccs2)cs1 | 51* | 23 | 36 | -6 | 3
O=C(NC(Nc1nc2ccc([N+](=O)[O-])cc2s1)(C(F)(F)F)C(F)(F)F)c1ccccc1Cl | 56* | 30 | 29 | -4 | 15
COC(=O)N/N=C/c1cc(N=Nc2ccccc2)ccc1O | 39 | -17 | 29 | 1 | -11
O=C1S/C(=C\c2ccc(O)c([N+](=O)[O-])c2)C(=O)N1c1ccccc1Cl | 30 | 33 | 38 | -4 | 4
CCCN1C(=O)/C(=C2\SC(=S)N(c3c(C)n(C)n(-c4ccccc4)c3=O)C2=O)c2ccccc21 | 51* | -2 | · | 1 | ·
COc1ccc(NC(=O)C2C3C=CC(O3)C2C(=O)O)cc1 (stereo not drawn) | 4 | 7 | -12 | -3 | -1
C=C(C)c1cccc(C(C)(C)NC(=O)Nc2ccc(OC)cc2)c1 | -5 | -3 | 7 | -2 | 0
O=[N+]([O-])c1ccc(O)c(N=Cc2sc3ccccc3c2O)c1 | 54* | · | 20 | · | 35
CNc1c(C(=O)O)ccc2c1C(=O)c1ccccc1C2=O | 53* | -5 | 34 | -2 | -3
CCN1C/C(=C\c2cccc([N+](=O)[O-])c2)C(=O)/C(=C/c2cccc([N+](=O)[O-])c2)C1 | 73* | · | 31 | · | 40
O=[N+]([O-])c1ccc(NN=CCCc2ccccc2)nc1 | 22 | · | 11 | · | 2
